Measurements as given in the EternaBench riboswitch data.

System: MS2 coat protein
Assay: apparent Kd, MS2 coat protein; higher = weaker binding; RNA-MaP array; FMN 200 µM where present
In short: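 In 100 mM Tris-HCl pH 7.5, 80 mM KCl, 4 mM MgCl2, BSA, DTT, yeast tRNA and Tween-20, SNAP-549-labelled MS2 coat protein was titrated from 0.7 or 1.5 nM, doubling to 3 µM, over designs transcribed by stalled E. coli RNA polymerase on Illumina sequencing-chip clusters. This was done first without ligand, then with ligand held constant. After green signal was normalised to red-channel RNA signal and control-cluster median Fmax, the apparent Kd was taken as the median of filtered per-cluster binding-curve fits.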

[1] = designed as: OFF switch for flavin mononucleotide, no ligand
[2] = ligand present: flavin mononucleotide, designed as: OFF switch for flavin mononucleotide
[3] = designed as: ON switch for flavin mononucleotide, no ligand
[4] = ligand present: flavin mononucleotide, designed as: ON switch for flavin mononucleotide

Sequence	apparent Kd [1] [nM]	apparent Kd [2] [nM]	apparent Kd [3] [nM]	apparent Kd [4] [nM]
AUCAGCUCGUCAGGAUAUACGUUACUGCGUCAGCAGUGUGGUAAGAUCACAUGAGGAUCACCCAUGUAGAAGGGACGAGCUGAU	61.8	653	–	–
AAGUUUGUACGAGGAUAUCAGUUGUAUCUAAAUUCAACAUGAGGAUCACCCAUGUUGCAAUAGGGUGAGAAGGCGUGUGGGCAA	–	–	44.6	37.9
UGCAUGUGAGGAUAUGUGUACUGUCUUUUGUUUAGAUGUACACAGAAGGCACAUGAGGAUCACCCAUGUAGUAC	126	27.8	–	–
GUAGCAUACCGAGGAUAUUCAUACCGUAAACGGACAUGAGGAUCACCCAUGUGGCGAAAGCCUUGGGAGAAGGCGGAAUGCUAC	–	–	556	30.5
UCGUGGUCAGGAUAUACAUGAGGAUCACCCAUGUAAAAGAGCAUUAAGGAGAGACUACGUAGAAGGGACAAAUU	51.6	47.2	–	–
AUGUUACAUGAGGAUCACCCAUGUGAGGAUAUGUGUACCGGUAAAAAAGUGUCUGGCCACAGAAGGCAUUUGGA	29.4	33	–	–
CCAUGGAAUGUAGGAUAUGACUGACAAAGUCAGUUAGAAGGACAUGAGGAUCACCCAUGUAGGAAACAACCACAUAAACCAUGG	7.62	6.97	–	–
UAAAUUAUCAAGAAGGCUAACAUGAGGAUCACCCAUGUUGUACAUGGAUAUAGAGGAUAUUGCUAAUAAUUAUUUAUCAUAAUU	15.3	14.8	–	–
GGGACUCAAAGAGUACCAAUACGAACAUGAGGAUCACCCAUGUAGGAUAUGCUACUCAAAGAGUAGCAGAAGGACAUGUGCCUA	15.3	82.2	–	–
UGUUGUUUCAAGAAGGAUGUGUAUUUGUAUUCCAUAGGAUAUUGAGAAAUAGUUGCUCAAGUAUACAUGAGGAUCACCCAUGUU	–	–	14.2	9.98
UUAUUUUUACAGAAGGUUUAAUAAUAUGUAUGAGAAGGAUAUGUAACAUGAGGAUCACCCAUGUUUUAUCUAUAUGAGGAUCAU	6.69	6.88	–	–
UUGGACGUCGUAGGAUAUGUAGGUUAUUCCUACAUGAGGAUCACCCAUGUUGACAUGGAAGAAGGACAGAAGGACGAUGUCCAU	–	–	184	4.18
AGGUGACAUGAGGAUCACCCAUGUCAGGAUAUAUACACCGCCGGCGUGAAGCCAGCGGAUAGAAGGGACAAAAU	15.4	16.9	–	–
AGUAGAUCAGGAUAUACGUGAAAGGUCAAAGUGUCCAAUAUACAUGAGGAUCACCCAUGUAGAAGGGAUCUACA	24.8	111	–	–
GCCAUCGUAUGAGGAUAUGGCACCGAAACGGUGCCAGAAGGCAUGUCAAUAGACAUGAGGAUCACCCAUGUUUUAUCGAUGGCA	–	–	89.7	23.5
AAUGUGUCAGGAUAUUGUUAGUUUAGUUGUUUGUAUUAGUUCGAGAAGGGACAUGAGGAUCACCCAUGUUGUUU	30.2	30.6	–	–
AACCACGUUAGAUUAAGCGUGACAUGAGGAUCACCCAUGUGUCAGGAUAUACAUGGGCGGGCCCAGUAGAAGGGACUUAAUAGC	–	–	146	91
AGUACUACAGGAUAUACAUGGGUGAUCCUCAUGUCCCUUCUACAUGAGGAUCACCCAUGUAGAAGGGUAGUACA	15.1	11.3	–	–
GCGUUGUACGAGAAGGCCAAUACAUGAGGAUCACCCAUGUAAAGUUGUAAUGGAGGAUAUCGAACACAUUCAAUAAUGCAACGC	8.29	5.66	–	–
UUCCUGUCAGGAUAUGACUAGAUGCACGUUAGUGUGUUUACUUAGAAGGGACAUGAGGAUCACCCAUGUAGUCC	36.2	33	–	–
GGAUCGAAUGUGAGGAUAUACCUAUGGAAACAUAGGUAGAAGGCACAUGAGGAUCACCCAUGUUCCUACGGUCC	92.2	577	–	–

Sequence	apparent Kd [1] [nM]	apparent Kd [2] [nM]	apparent Kd [3] [nM]	apparent Kd [4] [nM]
GCGUCAGAAUUAAUUGUGACAUACAGAAGGCAAUAGUUUAUUUCAGACAUGAGGAUCACCCAUGUUGAGGAUAUGUAUUUACUC	8.92	7.82	–	–
GUUAGUAUCUAGGAUAUCUAGUACAUAGUAUCUAGAGAAGGAGAUACAUGAGGAUCACCCAUGUUCUGUGUUCU	25.4	70.4	–	–
UUAAUUAAUUAAUUAUACAUGAGGAUCACCCAUGUAAGUGAUCAGGAUAUCAGCUCGAAUAGAGCUGAGAAGGGAUCCAUGUAA	–	–	117	83
GUCGGAAACGACAAAAGUAGCAUACGAGAAGGCUGAUCCACGACAUGAGGAUCACCCAUGUACUUAGAGGAUAUUGGAUGCUAC	–	–	110	26.1
GGGCGGAAUACAUGAGGAUCACCCAUGUCAGAAAGGGUAAUCAGAAGGUACUAUUAGAGAAAGAGUAAGGAUAUGAAUCCGCCC	–	–	906	158
ACUGGGCGCCAACCCAUGUCUAUGGAGGAUAUUACUGCCGGUAUCUCACAUGAGGAUCACCCAUGUAAGAAGGCCAUAAGCACA	34.3	176	–	–
UGAUCGAGAGAUCUUAGAUUCUGGUAGGAUAUACAUUAUGUAAAAUUUACAUGAGGAUCACCCAUGUAGAAGGACUAGAGUCUA	6.19	14.8	–	–
GACUUGUAUGAGAAGGGACAUGGACUAGAUGUGACAUGAGGAUCACCCAUGUCAGGAUAUCAAGCGACCCGUAGCCGAUAGGCG	10.5	46	–	–
ACAAAGUGAGGAUAUGCUUUUAUUUAUUAUUAUUAUUAUUUGCAGAAGGCACAUGAGGAUCACCCAUGUAAGAA	32.9	25.5	–	–
GGAGCCGGCACCGAGGAUAUUCAUAUUAAAACAUGAGGAUCACCCAUGUAGAGCGAAAGCUCUUGGGAGAAGGCGGAUCGGCUCG	–	–	730	46.5
GGGUACAUCGGAGGAUAUUAUGUAAAUACAUGAGGAUCACCCAUGUCGAUGGAGACAUCGGAGAUUGAGAAGGCCGAUGUACCG	–	–	119	8.94
AAGAACUAAGGAUAUACAUGAGGAUCACCCAUGUCUUUUACAUGUUACUGGCCCGCAUGUAGAAGGUAGAAAAG	78.6	135	–	–
GCCAGAGGAGGAUAUCUAAUAUAUCACAUGAGGAUCACCCAUGUCCAGCGAAAGCUGGAGGGAGAAGGCCUCUGGC	149	29.8	–	–
CCGAGGCAAAUAAAACAUGAGGAUCACCCAUGUGAGUCUCAUGAGGAUAUGCAGGUCAAAGACUUGCAGAAGGCAUGGCUUCGG	–	–	1190	146
GUGGUACAUGAGGAUCACCCAUGUGUGGGCGCAUGAGGAUAUGUCAGUCCCUGAAGUACGAUAGAAGGCAUGGUGA	–	–	201	302
CUCGUGUCAGGAUAUCGAUGGCGCCUCCGGGCGCCCGAACGCGAGAAGGGACAUGAGGAUCACCCAUGUAAAAC	71.8	159	–	–
UGUGGGAGUCAGAAGGAGUAUUCUACAUGAGGAUCACCCAUGUCUGGUACUAGGAUAUGGGUCUGGACGGACUAAGGUCCCGUA	–	–	753	196
GGCUACGUUUCGUAGCAGCUAGGUGAGGAUAUUCAAUUUUUCACAUGAGGAUCACCCAUGUAUGUGAAGAAGGCGCCUAGAAAC	–	–	11.2	5.14
UGGUACAUGAGGAUCACCCAUGUAAGAGCCCUCAUGCGAUGUAGAAGGAUUAUGCGAGUAGUGCAAUAGGAUAUACAUGAGUUU	216	163	–	–
UGUCGGAGCAGAGGAUAUUACAUGAGGAUCACCCAUGUAUGAACCAAUAGCUGGAAACAGCCAUGUAAGAAGGCUGCUCCGACA	157	543	–	–
GCAGUACGCCUGGCAAUUUGCAAGCAGGAUAUCAGGCACCGUGAGACAUGAGGAUCACCCAUGUCUGAGAAGGGCUGGAGUUGC	9.68	18.9	–	–
